# Source: ChEMBL document CHEMBL4261600 (Eur J Med Chem, 2018)
# Tests used:
# [1] = biological target: Mitogen-activated protein kinase kinase kinase kinase 2 (Homo sapiens) (UniProt Q12851); test: Binding affinity to wild-type human partial length MAP4K2 (M1 to G318 residues) expressed in mammalian expression system assessed as remaining unbound target protein level at 1000 nM by Kinomescan method relative to control
# In short: (§1)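 KINOMEscan binding panel of 468 kinases/mutants. Inhibitor was tested at a single concentration of 1 μM. Binding is reported as percent of control, defined relative to a DMSO control.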
# [2] = test system: Receptor-type tyrosine-protein kinase FLT3 (Homo sapiens), P36888 [UNDEFINED MUTATION]; test: Binding affinity to human partial length FLT3 ITD mutant expressed in bacterial expression system assessed as remaining unbound target protein level at 1000 nM by Kinomescan method relative to control
# Sequence of Receptor-type tyrosine-protein kinase FLT3 (Homo sapiens), P36888 [UNDEFINED MUTATION] (P36888 whole entry, looked up, change not shown): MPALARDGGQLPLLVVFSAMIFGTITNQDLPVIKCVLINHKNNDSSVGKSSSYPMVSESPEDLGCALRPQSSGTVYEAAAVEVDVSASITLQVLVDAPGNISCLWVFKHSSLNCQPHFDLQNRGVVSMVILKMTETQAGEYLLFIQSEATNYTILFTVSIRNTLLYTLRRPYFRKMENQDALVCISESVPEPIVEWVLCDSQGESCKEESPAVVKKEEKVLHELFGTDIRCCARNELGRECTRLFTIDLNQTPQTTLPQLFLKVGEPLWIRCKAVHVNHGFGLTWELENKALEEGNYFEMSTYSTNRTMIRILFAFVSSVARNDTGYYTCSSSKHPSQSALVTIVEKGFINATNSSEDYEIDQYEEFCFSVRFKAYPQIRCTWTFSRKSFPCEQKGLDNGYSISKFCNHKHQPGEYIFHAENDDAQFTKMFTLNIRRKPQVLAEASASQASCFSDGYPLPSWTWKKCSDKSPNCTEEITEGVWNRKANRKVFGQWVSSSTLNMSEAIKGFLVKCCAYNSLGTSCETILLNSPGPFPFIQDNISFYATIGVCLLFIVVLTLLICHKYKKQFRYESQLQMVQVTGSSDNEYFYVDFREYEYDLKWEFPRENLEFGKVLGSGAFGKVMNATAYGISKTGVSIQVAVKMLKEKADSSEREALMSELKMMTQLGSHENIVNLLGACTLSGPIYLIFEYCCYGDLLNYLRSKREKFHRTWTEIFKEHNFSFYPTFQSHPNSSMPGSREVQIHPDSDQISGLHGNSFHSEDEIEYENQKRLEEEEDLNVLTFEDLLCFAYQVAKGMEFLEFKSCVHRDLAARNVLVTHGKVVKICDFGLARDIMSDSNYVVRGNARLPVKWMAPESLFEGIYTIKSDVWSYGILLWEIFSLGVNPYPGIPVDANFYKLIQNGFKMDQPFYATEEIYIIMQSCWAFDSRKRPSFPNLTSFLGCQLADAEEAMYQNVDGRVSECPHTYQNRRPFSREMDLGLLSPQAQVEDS
# In short: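 KINOMEscan competition-binding profiling across the panel of 468 kinases and mutants, with inhibitor tested at 1 μM. Binding is expressed as percent of control, with DMSO as the reference control.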
# [3] = biological target: Tyrosine-protein kinase Blk (Homo sapiens) (UniProt P51451); test: Binding affinity to wild-type human partial length BLK (G211 to L503 residues) expressed in bacterial expression system assessed as remaining unbound target protein level at 1000 nM by Kinomescan method relative to control
# In short: (§2)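 Profiled in a KINOMEscan binding panel with the inhibitor at a single concentration of 1 μM. Binding to each kinase was read out as percent of control, relative to a DMSO control. Strong binders were defined as those with a percent control value below 1.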
# [4] = Cmax in Sprague-Dawley rat at 3 mg/kg, iv by LC-MS/MS analysis; assay type: ADME, organism-based; design: dose 3 mg/kg, route intravenous; conditions: in vivo
# [5] = biological target: cAMP-dependent protein kinase catalytic subunit alpha (Homo sapiens) (UniProt P17612); test: Binding affinity to wild-type human partial length PKAC-alpha (G10 to F351 residues) expressed in bacterial expression system assessed as remaining unbound target protein level at 1000 nM by Kinomescan method relative to control
# [6] = biological target: Phosphatidylinositol 4,5-bisphosphate 3-kinase catalytic subunit delta isoform (Homo sapiens) (UniProt O00329); test: Binding affinity to wild-type human partial length PIK3CD (R108 to Q1044 residues) expressed in mammalian expression system assessed as remaining unbound target protein level at 1000 nM by Kinomescan method relative to control
# Sequence of Phosphatidylinositol 4,5-bisphosphate 3-kinase catalytic subunit delta isoform (Homo sapiens) (O00329 whole entry, the tested form may be a part, canonical isoform): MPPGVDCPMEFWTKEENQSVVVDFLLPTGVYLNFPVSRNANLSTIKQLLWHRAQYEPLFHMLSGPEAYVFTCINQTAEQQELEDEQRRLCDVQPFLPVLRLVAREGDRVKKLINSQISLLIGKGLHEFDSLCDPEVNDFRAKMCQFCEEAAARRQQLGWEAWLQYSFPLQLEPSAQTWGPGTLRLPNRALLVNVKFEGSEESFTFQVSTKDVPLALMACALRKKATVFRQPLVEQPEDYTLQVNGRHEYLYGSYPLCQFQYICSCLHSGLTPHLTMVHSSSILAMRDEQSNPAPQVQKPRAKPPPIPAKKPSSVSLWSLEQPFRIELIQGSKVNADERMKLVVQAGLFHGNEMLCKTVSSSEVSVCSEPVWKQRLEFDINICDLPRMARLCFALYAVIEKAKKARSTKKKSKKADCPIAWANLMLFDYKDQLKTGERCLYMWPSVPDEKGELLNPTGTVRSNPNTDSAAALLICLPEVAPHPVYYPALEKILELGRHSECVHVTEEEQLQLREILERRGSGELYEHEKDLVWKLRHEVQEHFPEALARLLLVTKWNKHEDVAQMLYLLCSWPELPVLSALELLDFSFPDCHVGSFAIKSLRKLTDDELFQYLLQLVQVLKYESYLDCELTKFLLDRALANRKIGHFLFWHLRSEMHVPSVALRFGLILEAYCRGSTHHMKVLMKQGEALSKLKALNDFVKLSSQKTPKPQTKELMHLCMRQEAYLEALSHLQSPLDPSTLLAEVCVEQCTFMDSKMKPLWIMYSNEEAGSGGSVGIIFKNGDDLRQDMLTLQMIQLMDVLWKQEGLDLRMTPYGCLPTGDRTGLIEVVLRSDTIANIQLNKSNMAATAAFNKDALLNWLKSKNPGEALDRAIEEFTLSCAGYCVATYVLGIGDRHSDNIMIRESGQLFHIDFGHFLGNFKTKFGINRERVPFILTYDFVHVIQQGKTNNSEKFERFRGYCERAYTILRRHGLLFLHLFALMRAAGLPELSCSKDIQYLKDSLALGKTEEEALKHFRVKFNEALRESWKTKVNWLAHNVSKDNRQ
# [7] = biological target: Macrophage colony-stimulating factor 1 receptor (Homo sapiens) (UniProt P07333); test: Binding affinity to wild-type human partial length CSF1R (I564 to S939 residues) expressed in bacterial expression system assessed as remaining unbound target protein level at 1000 nM by Kinomescan method relative to control
# [8] = biological target: Tyrosine-protein kinase Lck (Homo sapiens) (UniProt P06239); test: Binding affinity to wild-type human partial length LCK (R207 to P509 residues) expressed in bacterial expression system assessed as remaining unbound target protein level at 1000 nM by Kinomescan method relative to control; in short: as §1
# [9] = biological target: Interleukin-1 receptor-associated kinase 1 (Homo sapiens) (UniProt P51617); test: Binding affinity to wild-type human partial length IRAK1 (R194 to S712 residues) expressed in mammalian expression system assessed as remaining unbound target protein level at 1000 nM by Kinomescan method relative to control; in short: as §1
# [10] = biological target: Serine/threonine-protein kinase 38-like (Homo sapiens) (UniProt Q9Y2H1); test: Binding affinity to wild-type human partial length NDR2 (N34 to E447 residues) expressed in bacterial expression system assessed as remaining unbound target protein level at 1000 nM by Kinomescan method relative to control
# [11] = biological target: Dual specificity protein kinase CLK2 (Homo sapiens) (UniProt P49760); test: Binding affinity to wild-type human partial length CLK2 (D144 to R498 residues) expressed in bacterial expression system assessed as remaining unbound target protein level at 1000 nM by Kinomescan method relative to control
# In short: (§3)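 KINOMEscan competition binding profile across a panel of 468 kinases and mutants, with the inhibitor tested at a single concentration of 1 μM. Binding is reported as percent of control, meaning signal relative to a DMSO control.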
# SKM-1 = test: Antiproliferative activity against human SKM1 cells after 72 hrs by Celltiter-Glo assay; assay type: functional; conditions: SKM-1, 72 h
# In short: (§4)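 Cells seeded at 3000/well in 96-well plates, exposed to serially diluted compound for 72 h at 37 °C, 5% CO2. Viability read by CellTiter-Glo luminescence and normalized to DMSO control. GI50 derived from curve fit, mean of three independent measurements. Culture media: DMEM/10% FBS for adherent lines; IMDM for MV4-11 and MEC-1/2; RPMI 1640 for suspension lines and CHL.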
# [12] = biological target: Cyclin-G-associated kinase (Homo sapiens) (UniProt O14976); test: Binding affinity to wild-type human partial length GAK (G13 to Y338 residues) expressed in bacterial expression system assessed as remaining unbound target protein level at 1000 nM by Kinomescan method relative to control
# Sequence of Cyclin-G-associated kinase (Homo sapiens) (O14976 whole entry, the tested form may be a part): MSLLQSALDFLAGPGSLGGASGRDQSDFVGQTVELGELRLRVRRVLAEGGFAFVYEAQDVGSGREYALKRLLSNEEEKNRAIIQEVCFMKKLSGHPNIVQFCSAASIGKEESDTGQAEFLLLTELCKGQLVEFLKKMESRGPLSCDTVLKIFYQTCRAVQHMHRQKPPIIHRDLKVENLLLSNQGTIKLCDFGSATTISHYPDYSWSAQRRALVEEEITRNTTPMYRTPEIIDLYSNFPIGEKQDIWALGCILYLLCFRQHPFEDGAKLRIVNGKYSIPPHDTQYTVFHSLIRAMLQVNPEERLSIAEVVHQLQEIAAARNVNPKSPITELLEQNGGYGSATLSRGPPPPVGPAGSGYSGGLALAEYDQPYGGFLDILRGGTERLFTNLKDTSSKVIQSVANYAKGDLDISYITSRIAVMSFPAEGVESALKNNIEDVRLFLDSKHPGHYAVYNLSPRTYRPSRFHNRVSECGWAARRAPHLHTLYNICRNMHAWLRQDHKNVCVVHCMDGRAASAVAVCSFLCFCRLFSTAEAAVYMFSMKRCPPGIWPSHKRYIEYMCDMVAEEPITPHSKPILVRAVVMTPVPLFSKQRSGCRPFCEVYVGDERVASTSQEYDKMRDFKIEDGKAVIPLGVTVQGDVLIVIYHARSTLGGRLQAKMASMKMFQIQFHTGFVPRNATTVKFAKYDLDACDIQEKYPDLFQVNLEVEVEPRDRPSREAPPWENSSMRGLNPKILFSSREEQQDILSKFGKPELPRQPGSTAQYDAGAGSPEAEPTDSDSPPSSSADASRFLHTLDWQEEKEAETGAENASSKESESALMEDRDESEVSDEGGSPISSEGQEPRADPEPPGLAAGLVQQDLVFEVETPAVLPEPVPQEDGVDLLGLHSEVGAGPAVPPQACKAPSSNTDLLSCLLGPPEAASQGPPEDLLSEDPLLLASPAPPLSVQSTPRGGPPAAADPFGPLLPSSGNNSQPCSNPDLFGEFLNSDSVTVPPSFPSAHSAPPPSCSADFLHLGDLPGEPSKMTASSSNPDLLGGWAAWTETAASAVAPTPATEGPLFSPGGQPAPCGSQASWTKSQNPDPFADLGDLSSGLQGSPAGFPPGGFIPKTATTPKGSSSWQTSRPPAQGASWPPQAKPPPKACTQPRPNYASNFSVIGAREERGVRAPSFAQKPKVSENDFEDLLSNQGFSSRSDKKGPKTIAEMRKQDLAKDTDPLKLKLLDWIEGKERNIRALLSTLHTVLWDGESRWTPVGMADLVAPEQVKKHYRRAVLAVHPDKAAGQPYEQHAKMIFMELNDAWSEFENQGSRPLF
# GISTT1 = test: Antiproliferative activity against human GISTT1 cells after 72 hrs by Celltiter-Glo assay; assay type: functional; conditions: GISTT1, 72 h; in short: as §4
# [13] = biological target: Calcium/calmodulin-dependent protein kinase type 1B (Homo sapiens) (UniProt Q6P2M8); test: Binding affinity to wild-type human partial length CAMK1B (W9 to A311 residues) expressed in mammalian expression system assessed as remaining unbound target protein level at 1000 nM by Kinomescan method relative to control; in short: as §2
# Sequence of Calcium/calmodulin-dependent protein kinase type 1B (Homo sapiens) (Q6P2M8 whole entry, the tested form may be a part): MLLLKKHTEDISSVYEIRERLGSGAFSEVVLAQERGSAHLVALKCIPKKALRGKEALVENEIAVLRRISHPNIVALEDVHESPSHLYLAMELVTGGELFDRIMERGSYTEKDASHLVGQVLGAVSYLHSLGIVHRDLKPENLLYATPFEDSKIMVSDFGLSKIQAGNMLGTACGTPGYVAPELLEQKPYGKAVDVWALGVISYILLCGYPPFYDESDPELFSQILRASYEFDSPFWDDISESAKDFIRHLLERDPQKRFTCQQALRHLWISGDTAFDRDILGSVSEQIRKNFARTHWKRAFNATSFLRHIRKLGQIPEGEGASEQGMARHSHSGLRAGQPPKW
# [14] = biological target: Activin receptor type-1 (Homo sapiens) (UniProt Q04771); test: Binding affinity to wild-type human ACVR1 (C188 to C509 residues) expressed in bacterial expression system assessed as remaining unbound target protein level at 1000 nM by Kinomescan method relative to control
# In short: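 KINOMEscan competitive binding profile at 1 μM inhibitor. Remaining target binding reported as percent of DMSO control.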
# [15] = biological target: Vascular endothelial growth factor receptor 3 (Homo sapiens) (UniProt P35916); test: Binding affinity to wild-type human partial length FLT4 (E821 to E1196 residues) expressed in bacterial expression system assessed as remaining unbound target protein level at 1000 nM by Kinomescan method relative to control
# Sequence of Vascular endothelial growth factor receptor 3 (Homo sapiens) (P35916 whole entry, the tested form may be a part): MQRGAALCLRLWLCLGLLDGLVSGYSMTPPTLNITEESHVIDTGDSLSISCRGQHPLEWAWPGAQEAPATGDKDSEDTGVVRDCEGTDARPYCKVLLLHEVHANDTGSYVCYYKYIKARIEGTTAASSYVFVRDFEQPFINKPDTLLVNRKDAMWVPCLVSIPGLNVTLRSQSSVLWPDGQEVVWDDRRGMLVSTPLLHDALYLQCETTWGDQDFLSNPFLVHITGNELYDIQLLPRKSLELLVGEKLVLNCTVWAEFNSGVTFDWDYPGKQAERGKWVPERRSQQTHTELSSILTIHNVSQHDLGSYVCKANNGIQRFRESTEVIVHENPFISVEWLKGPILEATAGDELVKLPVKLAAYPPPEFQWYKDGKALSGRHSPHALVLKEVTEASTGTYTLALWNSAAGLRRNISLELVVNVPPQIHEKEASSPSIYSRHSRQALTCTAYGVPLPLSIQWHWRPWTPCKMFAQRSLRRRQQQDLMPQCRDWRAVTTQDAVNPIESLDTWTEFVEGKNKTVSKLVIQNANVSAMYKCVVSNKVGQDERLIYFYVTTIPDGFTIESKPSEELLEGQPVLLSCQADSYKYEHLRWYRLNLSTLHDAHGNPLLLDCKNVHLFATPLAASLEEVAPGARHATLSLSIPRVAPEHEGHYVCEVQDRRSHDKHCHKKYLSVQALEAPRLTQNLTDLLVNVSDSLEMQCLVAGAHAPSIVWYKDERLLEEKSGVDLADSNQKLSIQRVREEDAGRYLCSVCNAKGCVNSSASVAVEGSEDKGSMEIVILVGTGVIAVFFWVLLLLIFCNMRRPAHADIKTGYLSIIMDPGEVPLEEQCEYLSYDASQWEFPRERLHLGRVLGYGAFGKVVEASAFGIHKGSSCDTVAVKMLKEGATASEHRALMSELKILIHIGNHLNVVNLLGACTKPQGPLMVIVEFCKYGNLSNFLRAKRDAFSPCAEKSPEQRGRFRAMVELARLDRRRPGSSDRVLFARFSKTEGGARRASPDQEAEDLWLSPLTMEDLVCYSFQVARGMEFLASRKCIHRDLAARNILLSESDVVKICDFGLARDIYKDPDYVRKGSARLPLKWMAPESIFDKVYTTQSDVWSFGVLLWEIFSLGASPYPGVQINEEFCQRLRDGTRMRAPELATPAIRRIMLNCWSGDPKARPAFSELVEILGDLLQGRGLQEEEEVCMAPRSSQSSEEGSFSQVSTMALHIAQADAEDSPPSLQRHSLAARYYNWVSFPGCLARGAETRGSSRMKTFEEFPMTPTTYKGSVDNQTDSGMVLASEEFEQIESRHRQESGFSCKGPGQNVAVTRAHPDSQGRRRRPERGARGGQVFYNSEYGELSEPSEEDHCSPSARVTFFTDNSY
# [16] = biological target: Mitogen-activated protein kinase kinase kinase 13 (Homo sapiens) (UniProt O43283); test: Binding affinity to wild-type human full length LZK (M1 to W966 residues) expressed in mammalian expression system assessed as remaining unbound target protein level at 1000 nM by Kinomescan method relative to control; in short: as §3
# [17] = biological target: Mitogen-activated protein kinase 1 (Homo sapiens) (UniProt P28482); test: Binding affinity to wild-type human full length ERK2 (M1 to S360 residues) expressed in bacterial expression system assessed as remaining unbound target protein level at 1000 nM by Kinomescan method relative to control
# In short: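 Single-point competition binding screen across a panel of 468 kinases and mutants, with the inhibitor at 1 μM. Binding is read out as percent of a DMSO control, and targets below 1 percent control were classed as strong binders.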
# [18] = biological target: Platelet-derived growth factor receptor alpha (Homo sapiens) (UniProt P16234); test: Binding affinity to wild-type human partial length PDGFRA (V575 to D1002 residues) expressed in mammalian expression system assessed as remaining unbound target protein level at 1000 nM by Kinomescan method relative to control
compound,measurement,setting,value
COCCN[C@H]1CC[C@H](Nc2cc(-c3csc(NCC4(C#N)CCOCC4)n3)c(Cl)cn2)CC1,Activity,[1],56%
same,Activity,[2],89%
same,Activity,[3],97%
same,Cmax,[4],1470 ng/mL
same,Activity,[5],87%
same,Activity,[6],85%
same,Activity,[7],87%
same,Activity,[8],81%
same,Activity,[9],57%
same,Activity,[10],78%
same,Activity,[11],38%
same,GI50,SKM-1,12 nM
same,Activity,[12],100%
same,GI50,GISTT1,2.1 nM
same,Activity,[13],97%
same,Activity,[14],91%
same,Activity,[15],88%
same,Activity,[16],99%
same,Activity,[17],96%
same,Activity,[18],100%
